The values that follow come from ChEMBL document CHEMBL2346522, “Rational design of apoptosis signal-regulating kinase 1 inhibitors: discovering novel structural scaffold” (Eur J Med Chem, 2013).

Assay [1] concerns the target Casein kinase II (Homo sapiens) (UniProt P67870+P68400+P19784). Briefly: Inhibition of human CK2 using RRRDDDSDDD as substrate assessed as residual activity at 10 uM incubated for 10 mins prior to ATP addition measured after 20 mins by liquid scintillation counting analysis. The format is protein-complex assay.
The target in assay [2] is Mitogen-activated protein kinase 10 (Homo sapiens) (UniProt P53779). Briefly: Inhibition of human JNK3 using JNK3tide as substrate assessed as residual activity at 10 uM incubated for 10 mins prior to ATP addition measured after 20 mins by liquid scintillation counting analysis.
Assay [3] deals with Angiopoietin-1 receptor (Homo sapiens) (UniProt Q02763). Briefly: Inhibition of human Tie2 using TK substrate 2 as substrate assessed as residual activity at 10 uM incubated for 10 mins prior to ATP addition measured after 20 mins by liquid scintillation counting analysis.
For assay [4], the target named is Fibroblast growth factor receptor 1 (Homo sapiens) (UniProt P11362). Briefly: Inhibition of human FGFR1 using IGF-IRtide (12 to 527) as substrate assessed as residual activity at 10 uM incubated for 10 mins prior to ATP addition measured after 20 mins by liquid scintillation counting analysis.
The target of assay [5] is Hepatocyte growth factor receptor (Homo sapiens) (UniProt P08581). Briefly: Inhibition of human HGFR using KKKSPGEYVNIEFG as substrate assessed as residual activity at 10 uM incubated for 10 mins prior to ATP addition measured after 20 mins by liquid scintillation counting analysis.
The target in assay [6] is T1, Aurora kinase A (Homo sapiens) (UniProt O14965).
T1 sequence (whole entry): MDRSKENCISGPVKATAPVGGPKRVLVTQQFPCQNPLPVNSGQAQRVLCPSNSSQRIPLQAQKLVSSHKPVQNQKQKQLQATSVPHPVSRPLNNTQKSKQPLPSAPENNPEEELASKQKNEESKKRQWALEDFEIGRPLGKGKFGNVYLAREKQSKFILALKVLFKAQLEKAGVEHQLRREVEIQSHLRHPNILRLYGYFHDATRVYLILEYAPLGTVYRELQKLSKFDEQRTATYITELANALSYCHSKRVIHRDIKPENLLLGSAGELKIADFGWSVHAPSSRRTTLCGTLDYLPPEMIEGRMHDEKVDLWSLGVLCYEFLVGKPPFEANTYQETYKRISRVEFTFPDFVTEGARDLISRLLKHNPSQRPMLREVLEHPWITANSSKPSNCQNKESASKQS
Briefly: Inhibition of human Aurora A using Kemptide as substrate assessed as residual activity at 10 uM incubated for 10 mins prior to ATP addition measured after 20 mins by liquid scintillation counting analysis.

Assay [7] deals with T2, Mitogen-activated protein kinase kinase kinase 5 (Homo sapiens) (UniProt Q99683).
T2 sequence (whole entry): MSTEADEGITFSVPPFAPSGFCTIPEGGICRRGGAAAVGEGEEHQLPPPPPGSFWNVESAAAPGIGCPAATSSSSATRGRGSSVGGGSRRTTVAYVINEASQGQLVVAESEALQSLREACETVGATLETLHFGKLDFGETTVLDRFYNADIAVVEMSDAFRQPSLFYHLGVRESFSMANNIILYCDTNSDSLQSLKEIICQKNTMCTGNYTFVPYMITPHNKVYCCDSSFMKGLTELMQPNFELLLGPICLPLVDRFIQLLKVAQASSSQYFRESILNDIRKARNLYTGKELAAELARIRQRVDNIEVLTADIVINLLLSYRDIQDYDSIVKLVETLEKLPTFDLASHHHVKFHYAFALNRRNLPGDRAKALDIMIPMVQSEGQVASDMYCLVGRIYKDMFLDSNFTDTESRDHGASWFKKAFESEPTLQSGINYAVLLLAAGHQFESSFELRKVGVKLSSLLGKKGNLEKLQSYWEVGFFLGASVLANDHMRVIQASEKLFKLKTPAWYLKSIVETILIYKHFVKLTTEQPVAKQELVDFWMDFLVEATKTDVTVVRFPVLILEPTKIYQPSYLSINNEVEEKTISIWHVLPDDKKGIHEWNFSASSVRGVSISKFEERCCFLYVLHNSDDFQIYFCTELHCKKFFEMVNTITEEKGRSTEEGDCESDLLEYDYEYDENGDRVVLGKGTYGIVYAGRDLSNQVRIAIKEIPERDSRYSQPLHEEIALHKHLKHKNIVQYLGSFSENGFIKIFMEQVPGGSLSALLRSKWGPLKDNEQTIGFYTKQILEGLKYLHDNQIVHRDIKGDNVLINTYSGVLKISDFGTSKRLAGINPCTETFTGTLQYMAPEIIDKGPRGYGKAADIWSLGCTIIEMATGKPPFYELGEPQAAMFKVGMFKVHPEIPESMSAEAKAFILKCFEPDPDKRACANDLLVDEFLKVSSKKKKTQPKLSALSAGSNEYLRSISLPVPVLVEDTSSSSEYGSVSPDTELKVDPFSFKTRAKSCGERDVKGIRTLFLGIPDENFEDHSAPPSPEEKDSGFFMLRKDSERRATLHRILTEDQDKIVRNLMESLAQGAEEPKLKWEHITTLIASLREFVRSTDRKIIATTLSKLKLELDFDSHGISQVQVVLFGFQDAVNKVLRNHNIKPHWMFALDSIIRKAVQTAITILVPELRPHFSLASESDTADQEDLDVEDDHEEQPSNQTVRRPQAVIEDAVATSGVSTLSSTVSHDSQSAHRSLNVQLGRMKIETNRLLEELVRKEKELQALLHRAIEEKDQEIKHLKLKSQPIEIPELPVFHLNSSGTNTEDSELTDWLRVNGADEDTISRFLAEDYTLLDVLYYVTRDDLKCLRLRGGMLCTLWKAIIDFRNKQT
Briefly: Inhibition of human ASK1 using MBP as substrate assessed as residual activity at 10 uM incubated for 10 mins prior to ATP addition measured after 20 mins by liquid scintillation counting analysis.

Assay [8] addresses T3, Mitogen-activated protein kinase kinase kinase 5 (Homo sapiens, UniProt Q99683).
T3 sequence (Q99683 whole entry): T2 sequence (whole entry)
Briefly: Inhibition of human ASK1 using MBP as substrate incubated for 10 mins prior to ATP addition measured after 20 mins by liquid scintillation counting analysis. In short, it runs like this:
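Inhibitor added from a DMSO stock is incubated with enzyme on ice for 10 min. The reaction is started with ATP plus MgCl₂ in MOPS pH 7.2, and labeled and unlabeled ATP are combined.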

Chain of Fibroblast growth factor receptor 1 (Homo sapiens) (P11362 22-822 limits assumed): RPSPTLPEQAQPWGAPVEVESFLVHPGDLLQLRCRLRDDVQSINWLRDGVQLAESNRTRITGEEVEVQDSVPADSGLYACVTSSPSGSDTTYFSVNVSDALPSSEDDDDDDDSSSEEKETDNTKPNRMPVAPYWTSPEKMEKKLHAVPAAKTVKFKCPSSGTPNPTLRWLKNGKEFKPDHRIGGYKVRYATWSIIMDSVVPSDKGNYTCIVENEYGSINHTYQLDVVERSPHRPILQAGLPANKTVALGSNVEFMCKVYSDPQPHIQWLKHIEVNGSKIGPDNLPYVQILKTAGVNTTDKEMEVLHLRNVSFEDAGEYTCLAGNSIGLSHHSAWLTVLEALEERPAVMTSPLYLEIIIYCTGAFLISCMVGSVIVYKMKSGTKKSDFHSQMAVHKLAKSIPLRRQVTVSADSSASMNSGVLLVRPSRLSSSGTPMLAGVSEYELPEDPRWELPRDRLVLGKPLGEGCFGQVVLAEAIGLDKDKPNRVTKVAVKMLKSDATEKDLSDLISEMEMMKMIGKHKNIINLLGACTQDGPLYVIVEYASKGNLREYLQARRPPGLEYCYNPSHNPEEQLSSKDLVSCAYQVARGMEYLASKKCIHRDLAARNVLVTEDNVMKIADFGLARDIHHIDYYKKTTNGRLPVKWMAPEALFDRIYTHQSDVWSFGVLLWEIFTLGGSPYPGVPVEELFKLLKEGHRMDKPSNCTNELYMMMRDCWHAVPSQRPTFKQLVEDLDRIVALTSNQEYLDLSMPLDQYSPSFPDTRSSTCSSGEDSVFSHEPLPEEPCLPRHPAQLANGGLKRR
Chain of Mitogen-activated protein kinase 10 (Homo sapiens) (P53779 whole entry): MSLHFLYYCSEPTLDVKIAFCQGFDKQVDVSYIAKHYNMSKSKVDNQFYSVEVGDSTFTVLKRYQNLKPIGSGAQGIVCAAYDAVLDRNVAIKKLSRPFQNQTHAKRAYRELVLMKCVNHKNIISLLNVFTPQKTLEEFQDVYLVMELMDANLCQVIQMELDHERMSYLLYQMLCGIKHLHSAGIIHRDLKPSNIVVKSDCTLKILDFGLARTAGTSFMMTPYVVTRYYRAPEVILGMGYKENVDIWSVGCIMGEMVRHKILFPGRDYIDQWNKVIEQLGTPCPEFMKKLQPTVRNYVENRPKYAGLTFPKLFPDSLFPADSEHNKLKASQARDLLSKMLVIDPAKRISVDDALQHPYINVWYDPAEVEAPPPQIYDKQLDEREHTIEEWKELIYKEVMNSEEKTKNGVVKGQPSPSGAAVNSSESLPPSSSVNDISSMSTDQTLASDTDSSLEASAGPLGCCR
Chain of Hepatocyte growth factor receptor (Homo sapiens) (P08581 whole entry): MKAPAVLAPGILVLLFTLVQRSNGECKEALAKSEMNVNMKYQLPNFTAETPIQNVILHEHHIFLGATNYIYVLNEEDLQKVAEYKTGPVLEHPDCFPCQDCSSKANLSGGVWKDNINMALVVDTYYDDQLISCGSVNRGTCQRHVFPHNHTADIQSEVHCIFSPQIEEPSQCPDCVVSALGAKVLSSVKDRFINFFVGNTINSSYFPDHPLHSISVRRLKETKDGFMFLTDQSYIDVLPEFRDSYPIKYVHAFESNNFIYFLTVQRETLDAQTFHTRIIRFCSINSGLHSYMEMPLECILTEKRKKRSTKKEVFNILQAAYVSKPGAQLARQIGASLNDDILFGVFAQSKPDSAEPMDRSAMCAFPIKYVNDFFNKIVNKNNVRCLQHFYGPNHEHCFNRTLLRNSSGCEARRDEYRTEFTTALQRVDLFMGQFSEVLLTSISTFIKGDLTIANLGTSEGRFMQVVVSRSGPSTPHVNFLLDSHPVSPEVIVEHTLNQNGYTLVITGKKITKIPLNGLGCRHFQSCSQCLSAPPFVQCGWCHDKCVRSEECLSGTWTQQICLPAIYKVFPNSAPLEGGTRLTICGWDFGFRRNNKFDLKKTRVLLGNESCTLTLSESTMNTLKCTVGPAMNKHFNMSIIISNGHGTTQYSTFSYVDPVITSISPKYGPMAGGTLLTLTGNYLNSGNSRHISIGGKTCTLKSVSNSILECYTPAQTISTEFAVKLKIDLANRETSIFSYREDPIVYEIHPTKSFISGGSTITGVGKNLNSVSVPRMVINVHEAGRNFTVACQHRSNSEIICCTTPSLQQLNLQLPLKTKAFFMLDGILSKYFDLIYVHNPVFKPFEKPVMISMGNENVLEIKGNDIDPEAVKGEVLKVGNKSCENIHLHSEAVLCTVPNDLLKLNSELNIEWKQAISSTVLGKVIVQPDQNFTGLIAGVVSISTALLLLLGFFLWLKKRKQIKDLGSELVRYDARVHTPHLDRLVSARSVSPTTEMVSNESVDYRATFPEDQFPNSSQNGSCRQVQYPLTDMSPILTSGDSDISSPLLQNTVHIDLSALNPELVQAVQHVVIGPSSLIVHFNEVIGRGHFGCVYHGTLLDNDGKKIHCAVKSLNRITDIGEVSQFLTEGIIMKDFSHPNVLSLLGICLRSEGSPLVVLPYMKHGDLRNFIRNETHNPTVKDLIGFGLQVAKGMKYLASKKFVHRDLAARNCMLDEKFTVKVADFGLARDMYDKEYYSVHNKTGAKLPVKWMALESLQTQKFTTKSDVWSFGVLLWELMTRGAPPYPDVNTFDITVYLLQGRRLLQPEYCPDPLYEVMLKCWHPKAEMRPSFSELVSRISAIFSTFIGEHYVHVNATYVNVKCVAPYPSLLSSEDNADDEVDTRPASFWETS
Chain of Angiopoietin-1 receptor (Homo sapiens) (Q02763 whole entry): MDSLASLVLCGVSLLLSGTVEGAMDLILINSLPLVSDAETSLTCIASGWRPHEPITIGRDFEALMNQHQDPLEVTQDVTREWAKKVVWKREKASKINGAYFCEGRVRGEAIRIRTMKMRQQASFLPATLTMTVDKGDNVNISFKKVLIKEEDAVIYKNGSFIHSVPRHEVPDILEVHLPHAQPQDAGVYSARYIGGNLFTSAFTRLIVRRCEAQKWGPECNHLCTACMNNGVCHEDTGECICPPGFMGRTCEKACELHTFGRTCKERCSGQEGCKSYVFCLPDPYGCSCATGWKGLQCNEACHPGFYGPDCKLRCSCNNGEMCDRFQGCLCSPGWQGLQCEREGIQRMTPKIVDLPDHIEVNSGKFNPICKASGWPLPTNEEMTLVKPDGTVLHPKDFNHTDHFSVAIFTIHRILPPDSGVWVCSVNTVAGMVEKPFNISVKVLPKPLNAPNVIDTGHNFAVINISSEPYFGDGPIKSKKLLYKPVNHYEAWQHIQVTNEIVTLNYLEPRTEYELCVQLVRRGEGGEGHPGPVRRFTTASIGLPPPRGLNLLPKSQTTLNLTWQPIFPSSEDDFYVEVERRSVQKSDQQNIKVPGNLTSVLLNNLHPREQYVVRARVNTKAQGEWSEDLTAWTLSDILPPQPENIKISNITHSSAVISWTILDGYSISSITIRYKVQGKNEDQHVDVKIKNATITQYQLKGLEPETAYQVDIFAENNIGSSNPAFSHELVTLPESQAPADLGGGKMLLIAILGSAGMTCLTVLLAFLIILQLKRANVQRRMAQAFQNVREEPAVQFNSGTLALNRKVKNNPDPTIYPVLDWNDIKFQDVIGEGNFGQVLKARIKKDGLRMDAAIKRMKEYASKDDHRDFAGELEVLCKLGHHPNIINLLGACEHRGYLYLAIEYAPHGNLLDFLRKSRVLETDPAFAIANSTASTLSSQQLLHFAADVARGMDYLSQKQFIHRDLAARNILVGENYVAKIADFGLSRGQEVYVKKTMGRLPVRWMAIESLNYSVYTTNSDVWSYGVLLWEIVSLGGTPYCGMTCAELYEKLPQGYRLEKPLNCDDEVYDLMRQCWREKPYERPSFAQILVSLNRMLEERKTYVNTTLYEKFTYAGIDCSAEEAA

Consider `O=C(O)CCCN1C(=O)/C(=C/c2ccc(-c3ccccc3Cl)o2)SC1=S`, for which the Activity in assay [1] turned out to be 15%; in assay [2], 41%; in assay [3], 22%; in assay [4], 16%; in assay [5] it was 25%; in assay [6] it was 14%. The Activity in assay [7] was determined as 3.5%. Besides, 0.3 µM corresponded to half-maximal inhibition in assay [8] (IC50).

As to `O=C1/C(=C/c2ccco2)SC(=S)N1c1cccnc1`, the IC50 in assay [8] is > 33 µM.

Regarding `O=C(O)CN1C(=O)/C(=C/c2ccco2)SC1=S`, the half-inhibitory concentration (IC50) in assay [8] was > 33 µM.

Turning to `CCC(C(=O)O)N1C(=O)/C(=C/c2ccc(-c3cc(Cl)ccc3Cl)o2)SC1=S` (stereo not drawn), the IC50 in assay [8] was determined as 0.5 µM.

Take `O=C1NC(=S)S/C1=C\c1ccc(-c2ccccc2[N+](=O)[O-])o1`: the IC50 in assay [8] is > 33 µM.

In turn, `O=C(O)CN1C(=O)/C(=C/c2ccc(-c3ccccc3Cl)o2)SC1=S` registered an IC50 in assay [8] of 1.25 µM. This lies in the single-digit micromolar range.

`CCC(C(=O)O)N1C(=O)/C(=C/c2ccc(-c3cccc(Cl)c3)o2)SC1=S` (stereo not drawn): it took 0.75 µM to reach half-maximal inhibition in assay [8] (IC50).

As to `O=C(O)CN1C(=O)/C(=C/c2ccc(-c3ccccc3F)o2)SC1=S`, half-maximal inhibition in assay [8] (IC50) was put at 3 µM.

As to `O=C(O)CCCCCN1C(=O)/C(=C/c2ccc(-c3cccc(C(F)(F)F)c3)o2)SC1=S`, it took 0.5 µM to reach half-maximal inhibition in assay [8] (IC50).

Consider `O=C(O)CCCN1C(=O)/C(=C/c2ccc(-c3cc(Cl)ccc3Cl)o2)SC1=S`, for which the IC50 in assay [8] was 0.35 µM.

With `O=C(O)CC(C(=O)O)N1C(=O)/C(=C/c2ccc(-c3c(Cl)cccc3Cl)o2)SC1=S` (stereo not drawn), the IC50 in assay [8] was 1 µM. This IC50 lies about 2.9-fold higher than the previous one.

As to `O=C1NC(=S)S/C1=C\c1cccnc1`, in assay [8], the IC50 is > 33 µM.

Molecule `O=C(O)CCN1C(=O)/C(=C/c2ccc(-c3ccccc3Cl)o2)SC1=S` displayed an IC50 in assay [8] of 0.75 µM.

Regarding `COC(=O)CCCN1C(=O)/C(=C/c2ccc(-c3ccc(Br)cc3)o2)SC1=S`, the IC50 in assay [8] is > 33 µM.

Consider `CCCC(C(=O)O)N1C(=O)/C(=C/c2ccc(-c3ccc(Br)cc3)o2)SC1=S` (stereo not drawn), for which half-maximal inhibition in assay [8] (IC50) was put at 0.5 µM.

For the molecule `O=C(O)CCN1C(=O)/C(=C/c2ccc(-c3ccccc3F)o2)SC1=S`, the Activity came out at 56% in assay [1]; 87% in assay [2]; 44% in assay [3]; 22% in assay [4]; 32% in assay [5]; 39% in assay [6]. The Activity in assay [7] turned out to be 2.5%. The molecule further returned an IC50 in assay [8] of 0.3 µM.

In assay [8], `CCc1ccc(-c2ccc(/C=C3\SC(=S)N(C(CC(=O)O)C(=O)O)C3=O)o2)cc1` (stereo not drawn) had an IC50 of 1.8 µM.

As for `COC(=O)CCCN1C(=O)/C(=C/c2ccc(-c3ccccc3F)o2)SC1=S`, the IC50 in assay [8] was > 33 µM.

With `COC(=O)c1ccc(/C=C2\SC(=S)N(c3ccc(O)c(C(=O)O)c3)C2=O)cc1`, the IC50 in assay [8] is > 33 µM.

For `O=C1/C(=C/c2ccc(Cl)cc2Cl)SC(=S)N1Nc1ccccc1`, the IC50 in assay [8] was > 33 µM.

Turning to `O=C1NC(=S)S/C1=C\c1cccc(Br)c1`, the IC50 in assay [8] is > 33 µM.

`CCC(C(=O)O)N1C(=O)/C(=C/c2ccc(-c3ccc(Br)cc3)o2)SC1=S` (stereo not drawn) yielded a concentration for half-maximal inhibition (IC50) in assay [8] of 0.5 µM. That is a sub-micromolar value.

In the case of `O=C(O)CC(C(=O)O)N1C(=O)/C(=C/c2ccc(-c3ccc(Br)cc3)o2)SC1=S` (stereo not drawn), the IC50 in assay [8] worked out at 2.8 µM.

In the case of `O=C(O)CCCCCN1C(=O)/C(=C/c2ccc(-c3ccccc3Cl)o2)SC1=S`, inhibition in assay [8] was half-maximal at 0.5 µM (IC50).

For `O=C(O)CCN1C(=O)/C(=C/c2ccc(-c3ccc([N+](=O)[O-])cc3)o2)SC1=S`, the IC50 in assay [8] worked out at 0.65 µM.

With `O=C(O)c1ccc(N2C(=O)/C(=C/c3cccnc3)SC2=S)cc1`, the IC50 in assay [8] was > 33 µM.

For `CSCCC(C(=O)O)N1C(=O)/C(=C/c2ccc(-c3ccc(Cl)c(Cl)c3)o2)SC1=S` (stereo not drawn), the half-maximal inhibitory concentration (IC50) in assay [8] was determined as 0.75 µM. That is a sub-micromolar value.

As for `O=C1/C(=C/c2ccc(-c3ccc(Br)cc3)o2)SC(=S)N1c1cccc(O)c1`, in assay [8], the IC50 was 2 µM.

With `O=C1/C(=C/c2ccc(-c3ccc(Cl)c(Cl)c3)o2)SC(=S)N1c1ccc(F)cc1`, the IC50 in assay [8] was > 33 µM.

As to `CCCC(C(=O)O)N1C(=O)/C(=C/c2ccc(-c3ccc([N+](=O)[O-])cc3)o2)SC1=S` (stereo not drawn), 1.8 µM corresponded to half-maximal inhibition in assay [8] (IC50). In other words, the single-digit micromolar range.

Consider `O=C(O)CCCCCN1C(=O)/C(=C/c2ccc(-c3ccc(Br)cc3)o2)SC1=S`, for which the Activity in assay [1] came to 34%; in assay [2] it was 65%; in assay [3], 46%; in assay [4], 5%; in assay [5], 7%; in assay [6] it was 21%. In addition, the Activity in assay [7] stood at 3%. The IC50 in assay [8] amounted to 0.2 µM.

In assay [8], `CCOC(=O)c1ccc(-c2ccc(/C=C3\SC(=S)N(C(CC(=O)O)C(C)=O)C3=O)o2)cc1` (stereo not drawn) registered an IC50 of 0.8 µM.

With `O=C(O)CCCN1C(=O)/C(=C/c2ccc(-c3ccccc3F)o2)SC1=S`, in assay [8], the IC50 was 3 µM. This IC50 lies about 3.8-fold higher than the previous one.

For `O=C(O)CCCN1C(=O)/C(=C/c2ccc(-c3ccc(Br)cc3)o2)SC1=S`, the Activity worked out at 28% in assay [1]; 92% in assay [2]; 28% in assay [3]; 10% in assay [4]; 51% in assay [5]; 100% in assay [6]. In assay [7], the Activity is 3%. For the same molecule, inhibition in assay [8] was half-maximal at 0.2 µM (IC50).

`O=C(O)C(Cc1ccccc1)N1C(=O)/C(=C/c2ccncc2)SC1=S` (stereo not drawn): the IC50 in assay [8] is > 33 µM.

Molecule `O=C(O)CCCN1C(=O)/C(=C/c2ccc(-c3cccc(Cl)c3)o2)SC1=S` registered an IC50 in assay [8] of 0.35 µM.

`O=C(O)CCN1C(=O)/C(=C/c2ccc(-c3cccc(Cl)c3)o2)SC1=S` yielded an IC50 in assay [8] of 1 µM. Compared with the last molecule, the IC50 is about 2.9-fold higher.

In the case of `O=C(O)CN1C(=O)/C(=C/c2ccncc2)SC1=S`, in assay [8], the IC50 is > 33 µM.

With `CCCC(C(=O)O)N1C(=O)/C(=C/c2ccc(-c3ccc(Cl)c(Cl)c3)o2)SC1=S` (stereo not drawn), the IC50 in assay [8] was 3.9 µM. This counts as single-digit micromolar.

Molecule `O=C(O)CCCN1C(=O)/C(=C/c2ccc(-c3c(Cl)cccc3Cl)o2)SC1=S` showed a half-inhibitory concentration (IC50) in assay [8] of 0.5 µM.
